{"source": "paper PMC4089878", "about": "(Molecular cancer therapeutics, 2013)", "key": {"K562 cells [1]": {"test_system": "K562 cells", "assay": "Cytotoxicity / viable cell count in K562 leukemic cells", "type": "cell-based, human"}, "[2]": {"test_system": "ID1 protein in K562 cells", "assay": "Western blot of USP1 and ID1 protein levels in K562 cells", "type": "cell-based, human", "details": "for USP1 and ID1 protein levels: Western blot, 24 hrs (Pimozide 48 hrs)"}, "[3]": {"test_system": "primary human cord blood CD34+ cells", "assay": "Growth of normal cord blood CD34+ cells", "type": "cell-based", "details": "Supplementary figure 5"}, "K562 xenograft": {"test_system": "K562 xenograft", "assay": "K562 mouse xenograft", "type": "in vivo, athymic nude mice", "details": "15 mg/kg daily ip, nude mice", "how_it_was_run": "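Athymic nude mice aged 6–8 weeks were injected subcutaneously in the flank with 5 × 10^6 K562 cells mixed 1:1 with matrigel. At […] tumor size, mice received 15 mg/kg daily ip in 2% DMSO + 0.3% tartaric acid, or vehicle alone (n=10 per group). Tumor volume was calculated as width² × length/2 and compared by […] t-test.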"}, "K562 cells [4]": {"test_system": "K562 cells", "assay": "Apoptosis", "type": "cell-based, human", "details": "24 hrs (Pimozide 48 hrs)"}, "[5]": {"test_system": "MOLM14, OCI-AML3, U937 and SK-NO1", "assay": "Cytotoxicity in AML cell lines", "type": "cell-based, human", "details": "24 hrs"}, "[6]": {"test_system": "primary AML bone marrow and peripheral blood cells", "assay": "Cytotoxicity in primary AML patient cells", "type": "cell-based, human", "details": "48-72 hrs", "how_it_was_run": "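Fresh bone marrow and peripheral blood were taken from AML patients, and mononuclear cells were harvested. These were cultured in triplicate with test compound or DMSO for 48–72 h, and viability was determined. Data come from 3 patient samples, shown as mean ± SEM.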"}, "Ub-FANCD2": {"test_system": "Ub-FANCD2", "assay": "Western blot of Ub-FANCD2, Ub-FANCI, Ub-PCNA levels", "type": "cell-based, human", "details": "supplementary figure 6"}, "K562 cells [7]": {"test_system": "K562 cells", "assay": "Benzidine staining differentiation of K562 cells", "type": "cell-based, human", "details": "low dose, 5 days"}, "U2OS-DRGFP cells": {"test_system": "U2OS-DRGFP cells", "assay": "DR-GFP homologous recombination reporter", "type": "cell-based, human", "details": "24 h treatment", "how_it_was_run": "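U2OS-DRGFP cells carry a single chromosomally integrated copy of the HR substrate and were grown in DMEM with 10% FBS. DSBs were induced by I-SceI expression after plasmid transfection. After 24 h, cells were exposed to test compound for 24 h. The percentage of viable GFP-positive cells was measured by FACS and normalized to the solvent vehicle group.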"}, "native USP1/UAF1 complex": {"test_system": "native USP1/UAF1 complex", "sequence (O94782 1-671 limits assumed)": "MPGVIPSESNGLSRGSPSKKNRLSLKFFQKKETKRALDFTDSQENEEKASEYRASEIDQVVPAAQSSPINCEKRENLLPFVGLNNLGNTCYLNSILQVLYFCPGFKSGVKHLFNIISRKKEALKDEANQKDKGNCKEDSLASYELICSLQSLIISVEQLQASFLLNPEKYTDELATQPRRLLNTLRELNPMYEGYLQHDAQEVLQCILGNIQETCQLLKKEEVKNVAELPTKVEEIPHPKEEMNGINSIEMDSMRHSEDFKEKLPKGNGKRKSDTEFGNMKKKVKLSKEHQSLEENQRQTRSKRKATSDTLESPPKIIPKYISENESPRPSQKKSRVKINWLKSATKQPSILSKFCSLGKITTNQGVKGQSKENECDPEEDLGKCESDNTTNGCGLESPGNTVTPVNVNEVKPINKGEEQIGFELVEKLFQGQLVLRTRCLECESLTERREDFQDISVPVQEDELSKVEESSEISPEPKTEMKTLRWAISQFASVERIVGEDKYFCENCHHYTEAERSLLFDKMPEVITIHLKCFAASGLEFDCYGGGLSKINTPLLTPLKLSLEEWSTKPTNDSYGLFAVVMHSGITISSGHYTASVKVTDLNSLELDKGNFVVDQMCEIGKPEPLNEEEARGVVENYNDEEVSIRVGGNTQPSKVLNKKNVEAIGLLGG", "sequence (Q8TAF3 whole entry, further chain)": "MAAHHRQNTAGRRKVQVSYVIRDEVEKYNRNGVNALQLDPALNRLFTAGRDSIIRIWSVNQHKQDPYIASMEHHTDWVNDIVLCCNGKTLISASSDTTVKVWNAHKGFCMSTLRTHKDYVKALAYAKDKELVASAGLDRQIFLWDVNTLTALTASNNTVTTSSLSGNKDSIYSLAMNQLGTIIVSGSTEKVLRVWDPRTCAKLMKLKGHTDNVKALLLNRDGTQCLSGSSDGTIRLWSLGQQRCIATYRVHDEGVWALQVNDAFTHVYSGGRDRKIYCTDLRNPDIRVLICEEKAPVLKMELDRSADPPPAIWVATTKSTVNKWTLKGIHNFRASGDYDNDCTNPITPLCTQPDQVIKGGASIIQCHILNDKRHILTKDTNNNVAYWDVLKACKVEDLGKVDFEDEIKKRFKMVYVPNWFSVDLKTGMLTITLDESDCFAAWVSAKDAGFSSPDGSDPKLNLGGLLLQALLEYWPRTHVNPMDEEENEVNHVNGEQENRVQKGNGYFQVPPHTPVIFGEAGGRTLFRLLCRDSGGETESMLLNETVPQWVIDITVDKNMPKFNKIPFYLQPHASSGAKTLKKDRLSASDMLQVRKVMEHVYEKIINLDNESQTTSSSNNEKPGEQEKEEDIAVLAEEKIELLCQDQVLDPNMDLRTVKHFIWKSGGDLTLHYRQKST", "assay": "HA-Ub-VS competition assay on native USP1 in cell extracts", "type": "cell-based, human", "details": "K562 cells treated 24 hrs (SJB2-043 1 μM); Ub-Aldehyde 5 μM added to extract", "how_it_was_run": "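K562 cells were treated with test compound or DMSO for 24 h. Cell extracts were then incubated with 0.5 μM final HA-Ub-vinylsulfone for 45 min at 30 °C. As a control, an aliquot of untreated extract was pretreated with 5 μM ubiquitin-aldehyde before probe addition. Samples were immunoblotted with anti-HA and anti-USP1 antibodies.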"}}}
{"compound": "O=c1[nH]c2ccccc2n1C1CCN(CCCC(c2ccc(F)cc2)c2ccc(F)cc2)CC1", "note": "[Pimozide, reference compound]", "values": [{"measurement": "K562 cell growth", "setting": "K562 cells [1]; 48 hrs", "result": "dose-dependent inhibition of K562 cell growth"}, {"measurement": "USP1 and ID1 protein levels", "setting": "[2]", "result": "promoted ID1 degradation"}, {"measurement": "effect on normal human cord blood CD34+ cells", "setting": "[3]", "result": "tolerated at high micromolar doses"}, {"measurement": "tumor growth in K562 xenograft", "setting": "K562 xenograft", "result": "modest inhibition of tumor growth"}, {"measurement": "apoptosis of K562 cells", "setting": "K562 cells [4]", "result": "induction of apoptosis"}]}
{"compound": "O=C1c2ccccc2C(=O)c2oc(-c3ccccc3)nc21", "note": "[SJB2-043]", "values": [{"measurement": "EC50", "setting": "K562 cells [1]; read-out: EC50, decrease in the number of viable K562 cells, 24 hrs, ± 0.08 (95% Confidence Limits)", "result": "~1070", "unit": "nM"}, {"measurement": "USP1/ID1 degradation, time course", "setting": "[2]; 2 μM, 18 hrs or 26 hrs", "result": "complete degradation of USP1/ID1"}, {"measurement": "USP1 and ID1 protein levels", "setting": "[2]", "result": "dose-dependent decrease in USP1 levels and a concomitant degradation of ID1 protein"}, {"measurement": "cytotoxicity in AML cell lines", "setting": "[5]", "result": "dose-dependent cytotoxicity and concomitant ID1 degradation"}, {"measurement": "cytotoxicity on primary AML bone marrow and peripheral blood cells", "setting": "[6]", "result": "dose-dependent cytotoxicity"}, {"measurement": "effect on normal human cord blood CD34+ cells", "setting": "[3]", "result": "did result in growth inhibition"}, {"measurement": "levels of Ub-FANCD2 / Ub-PCNA", "setting": "Ub-FANCD2", "result": "increased the level of Ub-FANCD2"}, {"measurement": "apoptosis of K562 cells", "setting": "K562 cells [4]", "result": "induced apoptosis of K562 cells in a dose-dependent manner"}, {"measurement": "differentiation of K562 cells", "setting": "K562 cells [7]", "result": "activated differentiation of K562 cells into hemoglobin-expressing erythroid cells"}]}
{"compound": "O=C1c2ccccc2C(=O)c2oc(-c3cccnc3)nc21", "note": "[SJB3-019A]", "values": [{"measurement": "potency relative to SJB2-043 in cytoxicity in K562 cells", "setting": "K562 cells [1]; K562 cells", "result": 5, "unit": "times"}, {"measurement": "potency relative to SJB2-043 in promoting ID1 degradation", "setting": "[2]", "result": 5, "unit": "times"}, {"measurement": "gene conversion / HR activity", "setting": "U2OS-DRGFP cells", "result": "decreased the HR activity"}, {"measurement": "levels of Ub-FANCD2 / Ub-PCNA", "setting": "Ub-FANCD2", "result": "increased the levels of Ub-FANCD2 and Ub-PCNA"}]}
{"compound": "Ub-aldehyde", "values": [{"measurement": "Ub-VS labeling of native USP1", "setting": "native USP1/UAF1 complex", "result": "complete loss of USP1-Ub-VS conjugates"}]}
